The source made the active and inactive calls. The calls are words filed in the database; no cut-off is given here.
Experiments:
Homo sapiens [1] = organism: Homo sapiens; experiment: Cytotoxicity against human RPMI18226 cells assessed as decrease in cell viability after 24 hrs by calcein AM/ethidium homodimer staining-based flow cytometric method; assay type: functional
[2] = Cell cycle arrest in human […] cells assessed as accumulation at G1 phase at 1.25 uM […] by FxCycle violet staining-based flow cytometric method (reference value: 28.2%); assay type: functional
Summary of the method: (§1)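 Cells treated 24 h with vehicle or WFA; MM-CSCs were seeded at 100 000 per well and left to adhere 24 h first, RPMIs seeded at 300 000 per well and treated at once. Floating and adherent cells fixed and permeabilized, adjusted to 10^6 cells/mL in PBS, then stained with FxCycle DNA dye for 30 min at room temperature. Flow cytometry; ≥3 independent experiments, mean ± SEM.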

[3] = Cytotoxicity against human RPMI18226 cells assessed as dead cells at 10 uM after 24 hrs by calcein AM/ethidium homodimer staining-based flow cytometric method (reference value: 21.4%); assay type: functional
RPMI-8226 (Homo sapiens) [4] = experiment: Cell cycle arrest in human RPMI-8226 cells assessed as accumulation at S phase at 1.25 uM […] by FxCycle violet staining-based flow cytometric method (reference value: 40.9%)
[5] = test system: Multiple myeloma cancer stem cell; experiment: Cytotoxicity against human multiple myeloma cancer stem cells assessed as dead cells at 10 uM after 24 hrs by calcein AM/ethidium homodimer staining-based flow cytometric method (reference value: 0.7%); assay type: functional
[6] = test system: Multiple myeloma cancer stem cell; experiment: Induction of differentiation of human multiple myeloma cancer stem cells assessed as upregulation of Kit mRNA expression at 0.31 to 5 uM after 24 hrs by qPCR method; assay type: functional, cell-based
Summary of the method: (§2)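 MM-CSCs treated with vehicle or increasing WFA concentrations for 24 h. Relative mRNA levels of the stemness markers then measured; mean ± SEM of 3 independent experiments, one-way ANOVA with Bonferroni test.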

[7] = test system: Multiple myeloma cancer stem cell; experiment: Cell cycle arrest in human multiple myeloma cancer stem cells assessed as accumulation at G1 phase at 0.62 uM […] by FxCycle violet staining-based flow cytometric method (reference value: 45.1%); assay type: functional; summary of the method: as §1
[8] = test system: Multiple myeloma cancer stem cell; experiment: Induction of differentiation of human multiple myeloma cancer stem cells assessed as downregulation of MSI2 mRNA expression at 0.31 to 5 uM after 24 hrs by qPCR method; assay type: functional, cell-based; summary of the method: as §2
[9] = Cell cycle arrest in human […] cells assessed as accumulation at sub-G1 phase at 1.25 uM […] by FxCycle violet staining-based flow cytometric method (reference value: 10.8%); assay type: functional; summary of the method: as §1
RPMI-8226 (Homo sapiens) [10] = experiment: Cell cycle arrest in human RPMI-8226 cells assessed as accumulation at S phase at 2.5 uM […] by FxCycle violet staining-based flow cytometric method (reference value: 40.9%)
[11] = Cytotoxicity against human CD34-positive hematopoietic stem cells assessed as decrease in cell viability at <5 uM after 24 hrs by calcein AM/ethidium homodimer staining-based flow cytometric method
Homo sapiens [12] = organism: Homo sapiens; experiment: Cytotoxicity against human RPMI18226 cells assessed as increase in dead cells at 1.25 uM after 24 hrs by calcein AM/ethidium homodimer staining-based flow cytometric method (reference value: 21.4%); assay type: functional, cell-based
RPMI-8226 (Homo sapiens) [13] = experiment: Cell cycle arrest in human RPMI-8226 cells assessed as accumulation at S phase at 0.62 uM […] by FxCycle violet staining-based flow cytometric method (reference value: 40.9%)
[14] = test system: Multiple myeloma cancer stem cell; experiment: Cytotoxicity against human multiple myeloma cancer stem cells assessed as decrease in cell viability after 24 hrs by calcein AM/ethidium homodimer staining-based flow cytometric method; assay type: functional
[15] = test system: Multiple myeloma cancer stem cell; experiment: Induction of differentiation of human multiple myeloma cancer stem cells assessed as downregulation of CD166 mRNA expression at 0.31 to 5 uM after 24 hrs by qPCR method; assay type: functional, cell-based; summary of the method: as §2
[16] = Cytotoxicity against human CD34-positive hematopoietic stem cells assessed as decrease in cell viability at 10 uM after 24 hrs by calcein AM/ethidium homodimer staining-based flow cytometric method
[17] = test system: Multiple myeloma cancer stem cell; experiment: Antiproliferative activity against human multiple myeloma cancer stem cells after 72 hrs by MTT assay; assay type: functional, cell-based
Summary of the method: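 MM-CSCs plated at 5000 cells/well and allowed to adhere 24 h, then exposed to 0–10 μM WFA for 72 h. MTT added for 2 h. Growth taken as absorbance relative to vehicle-control wells ×100. IC50 fitted from at least five concentrations; mean of three independent experiments ± SEM.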

[18] = test system: Multiple myeloma cancer stem cell; experiment: Antimigratory activity in human multiple myeloma cancer stem cells at 2.5 uM after 24 hrs by scratch assay; assay type: functional, cell-based
Summary of the method: (§3)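 MM-CSCs seeded at 100 000 cells per well, grown 24 h to a confluent monolayer, scratched with a pipette tip and imaged at 0 h. Cells then treated with increasing WFA concentrations for 24 h and the same spot re-imaged. Percent unfilled space = scratch width at 24 h / width at 0 h × 100; recovery = 100 − unfilled. 3 independent experiments.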

[19] = Cell cycle arrest in human […] cells assessed as accumulation at sub-G1 phase at 2.5 uM […] by FxCycle violet staining-based flow cytometric method (reference value: 10.8%); assay type: functional; summary of the method: as §1
[20] = Cytotoxicity against human RPMI18226 cells assessed as cell viability at 10 uM after 24 hrs by calcein AM/ethidium homodimer staining-based flow cytometric method (reference value: 67.7%); assay type: functional; details: RPMI18226, 24 h, read-out: Activity
[21] = Cytotoxicity against human RPMI18226 cells assessed as cell viability at 1.25 uM after 24 hrs by calcein AM/ethidium homodimer staining-based flow cytometric method (reference value: 67.7%); assay type: functional; details: RPMI18226, 24 h, read-out: Activity
Homo sapiens [22] = organism: Homo sapiens; experiment: Induction of apoptosis in human […] cells assessed as increase in late apoptotic cells at 1.25 uM after 24 hrs by annexin V/propidium iodide staining-based flow cytometric method; assay type: functional, cell-based
Summary of the method: (§4)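 Annexin V/propidium iodide apoptosis staining after 24 h WFA. MM-CSCs adhered 24 h before treatment; RPMIs treated immediately after seeding at 300 000 per well. Floating and adherent cells washed, adjusted to 10^6 cells/mL, stained 15 min at room temperature, flow cytometry separating viable, early and late apoptotic cells; ≥3 independent experiments, mean ± SEM.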

[23] = test system: Multiple myeloma cancer stem cell; experiment: Induction of morphological changes in human multiple myeloma cancer stem cells assessed as appearance of epithelial/lymphoblastic-like morphology at 0.62 uM after 24 hrs by phalloidin/DAPI staining-based assay; assay type: functional
Summary of the method: (§5)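 MM-CSCs seeded at 5000 cells/well and allowed to adhere 24 h, then treated with increasing WFA for 24 h. Fixed in 4% paraformaldehyde for 10 min, permeabilized with 0.1% Triton X-100 for 5 min, stained with 5 U/mL phalloidin for 20 min and 1 μg/mL DAPI for 5 min at room temperature. Imaged; cell area and circularity quantified; 3 experiments.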

[24] = test system: Multiple myeloma cancer stem cell; experiment: Induction of differentiation of human multiple myeloma cancer stem cells assessed as downregulation of SOX2 mRNA expression at 0.31 to 5 uM after 24 hrs by qPCR method; assay type: functional, cell-based; summary of the method: as §2
[25] = Cell cycle arrest in human […] cells assessed as accumulation at G2/M phase at 1.25 uM […] by FxCycle violet staining-based flow cytometric method (reference value: 20.2%); assay type: functional; summary of the method: as §1
[26] = test system: Multiple myeloma cancer stem cell; experiment: Induction of apoptosis in human multiple myeloma cancer stem cells assessed as decrease in viable cells at 5 uM after 24 hrs by annexin V/propidium iodide staining-based flow cytometric method; assay type: functional; summary of the method: as §4
[27] = Antiproliferative activity against human […] cells after 72 hrs by XTT assay; assay type: functional, cell-based
Summary of the method: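 RPMI 8226 cells in RPMI 1640 with 10% FBS, plated at 15 000 cells/well and treated immediately with 0–10 μM WFA for 72 h. XTT added for 4 h. Growth as absorbance relative to vehicle control ×100. IC50 fitted from at least five concentrations; mean of three independent experiments ± SEM.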

Homo sapiens [28] = organism: Homo sapiens; experiment: Cell cycle arrest in human […] cells assessed as accumulation at sub-G1 phase […] by FxCycle violet staining-based flow cytometric method; assay type: functional; summary of the method: as §1
[29] = test system: Multiple myeloma cancer stem cell; experiment: Cell cycle arrest in human multiple myeloma cancer stem cells assessed as accumulation at G2/M phase at 1.25 uM […] by FxCycle violet staining-based flow cytometric method (reference value: 22.9%); assay type: functional; summary of the method: as §1
[30] = test system: Multiple myeloma cancer stem cell; experiment: Induction of morphological changes in human multiple myeloma cancer stem cells assessed as appearance in spherical shape at 1.25 uM after 24 hrs by phalloidin/DAPI staining-based assay; assay type: functional; summary of the method: as §5
[31] = test system: Multiple myeloma cancer stem cell; experiment: Antimigratory activity in human multiple myeloma cancer stem cells at 0.62 to 1.25 uM after 24 hrs by scratch assay; assay type: functional, cell-based; summary of the method: as §3
[32] = Cell cycle arrest in human […] cells assessed as accumulation at sub-G1 phase at 0.62 uM […] by FxCycle violet staining-based flow cytometric method (reference value: 10.8%); assay type: functional; summary of the method: as §1
[33] = test system: Multiple myeloma cancer stem cell; experiment: Cell cycle arrest in human multiple myeloma cancer stem cells assessed as accumulation at G1 phase at 1.25 uM […] by FxCycle violet staining-based flow cytometric method (reference value: 45.1%); assay type: functional; summary of the method: as §1
[34] = test system: Multiple myeloma cancer stem cell; experiment: Cytotoxicity against human multiple myeloma cancer stem cells assessed as cell viability at 10 uM after 24 hrs by calcein AM/ethidium homodimer staining-based flow cytometric method (reference value: 95.7%); assay type: functional; details: read-out: Activity
[35] = test system: Multiple myeloma cancer stem cell; experiment: Cell cycle arrest in human multiple myeloma cancer stem cells assessed as accumulation at G2/M phase at 2.5 uM […] by FxCycle violet staining-based flow cytometric method (reference value: 22.9%); assay type: functional; summary of the method: as §1
[36] = test system: Multiple myeloma cancer stem cell; experiment: Induction of morphological changes in human multiple myeloma cancer stem cells assessed as appearance of larger cytoplasmic area at 1.25 uM after 24 hrs by phalloidin/DAPI staining-based assay; assay type: functional; summary of the method: as §5
[37] = test system: Multiple myeloma cancer stem cell; experiment: Cell cycle arrest in human multiple myeloma cancer stem cells assessed as accumulation at G1 phase at 2.5 uM […] by FxCycle violet staining-based flow cytometric method (reference value: 45.1%); assay type: functional; summary of the method: as §1
[38] = test system: Multiple myeloma cancer stem cell; experiment: Induction of differentiation of human multiple myeloma cancer stem cells assessed as upregulation of CD44 mRNA expression at 0.31 to 5 uM after 24 hrs by qPCR method; assay type: functional, cell-based; summary of the method: as §2
[39] = test system: Multiple myeloma cancer stem cell; experiment: Cytotoxicity against human multiple myeloma cancer stem cells assessed as cell viability at 2.5 uM after 24 hrs by calcein AM/ethidium homodimer staining-based flow cytometric method (reference value: 95.7%); assay type: functional; details: read-out: Activity
Homo sapiens [40] = organism: Homo sapiens; experiment: Induction of apoptosis in human […] cells assessed as decrease in viable cells at 1.25 uM after 24 hrs by annexin V/propidium iodide staining-based flow cytometric method; assay type: functional, cell-based; summary of the method: as §4
[41] = test system: Multiple myeloma cancer stem cell; experiment: Induction of apoptosis in human multiple myeloma cancer stem cells assessed as increase in late apoptotic cells at 5 uM after 24 hrs by annexin V/propidium iodide staining-based flow cytometric method; assay type: functional; summary of the method: as §4
[42] = test system: Multiple myeloma cancer stem cell; experiment: Cytotoxicity against human multiple myeloma cancer stem cells assessed as dying cells at 10 uM after 24 hrs by calcein AM/ethidium homodimer staining-based flow cytometric method (reference value: 3.6%); assay type: functional
[43] = test system: Multiple myeloma cancer stem cell; experiment: Induction of morphological changes in human multiple myeloma cancer stem cells assessed as appearance in circular shape at 0.62 uM after 24 hrs by phalloidin/DAPI staining-based assay; assay type: functional; summary of the method: as §5
[44] = test system: Multiple myeloma cancer stem cell; experiment: Induction of differentiation of human multiple myeloma cancer stem cells assessed as downregulation of CD151 mRNA expression at 0.31 to 5 uM after 24 hrs by qPCR method; assay type: functional, cell-based; summary of the method: as §2
[45] = test system: Multiple myeloma cancer stem cell; experiment: Induction of morphological changes in human multiple myeloma cancer stem cells assessed as cell enlargement at 0.62 uM after 24 hrs by phalloidin/DAPI staining-based assay; assay type: functional; summary of the method: as §5

SMILES: CC1=C(CO)C(=O)O[C@@H]([C@@H](C)[C@H]2CC[C@H]3[C@@H]4C[C@H]5O[C@]56[C@@H](O)C=CC(=O)[C@]6(C)[C@H]4CC[C@]23C)C1 [WITHAFERIN A]
- Activity (Homo sapiens [1]): Dose-dependent effect
- Activity [2]: 19.1%
- Activity [3]: 87%
- Activity (RPMI-8226 (Homo sapiens) [4]): 29.4%
- Activity [5]: 56.4%
- Activity [6]: Active
- Activity [7]: 21.5%
- Activity [8]: Active
- Activity [9]: 23.1%
- Activity (RPMI-8226 (Homo sapiens) [10]): 34%
- Activity [11]: Non-Toxic
- Activity (Homo sapiens [12]): Active
- Activity (RPMI-8226 (Homo sapiens) [13]): 31.7%
- Activity [14]: Dose-dependent effect
- Activity [15]: Active
- Activity [16]: Toxic
- IC50 [17]: 650 nM
- Activity [18]: Active
- Activity [19]: 21.5%
- viability at 10 µM [20]: 8.2%
- viability at 1.25 µM [21]: 32.1%
- Activity (Homo sapiens [22]): Active
- Activity [23]: Active
- Activity [24]: Active
- Activity [25]: 28.4%
- Activity [26]: Active
- IC50 [27]: 224 nM
- Activity (Homo sapiens [28]): Dose-dependent effect
- Activity [29]: 59.6%
- Activity [30]: Active
- Activity [31]: inactive
- Activity [32]: 15.6%
- Activity [33]: 15.5%
- viability at 10 µM [34]: 12.1%
- Activity [35]: 61.4%
- Activity [36]: Active
- Activity [37]: 19.5%
- Activity [38]: Active
- viability at 2.5 µM [39]: 64.6%
- Activity (Homo sapiens [40]): Active
- Activity [41]: Active
- Activity [42]: 31.5%
- Activity [43]: Active
- Activity [44]: Active
- Activity [45]: Active
